According to ChEMBL document CHEMBL1138107, “Novel non-nucleobase inhibitors of Staphylococcus aureus DNA polymerase IIIC” (Bioorg Med Chem Lett, 2006):
Converted amounts (≈) assume the structure as drawn. The source made the active and inactive calls. The rule behind the calls is not given here.

Tests used:
[1] = system: Staphylococcus aureus; experiment: Antimicrobial activity against Staphylococcus aureus (RN4220); assay type: functional
[2] = system: HeLa; experiment: Cytotoxicity against HeLa cell line by MTS assay; assay type: functional, cell-based; conditions: Homo sapiens
Method in brief: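 HeLa cells (2 × 10⁴/well) in DMEM with 1% bovine growth serum were exposed to compound at 100, 50, 25 and 12.5 for 18 h at 37 °C under 5% CO₂. Viability was read as MTS reduction to formazan, by absorbance at 490 nm.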

[3] = target: T1, DNA polymerase III PolC-type (Staphylococcus aureus) (UniProt P0C1P9); experiment: Inhibition of DNA polymerase3C from Staphylococcus aureus at 100 uM
T1 sequence (whole entry): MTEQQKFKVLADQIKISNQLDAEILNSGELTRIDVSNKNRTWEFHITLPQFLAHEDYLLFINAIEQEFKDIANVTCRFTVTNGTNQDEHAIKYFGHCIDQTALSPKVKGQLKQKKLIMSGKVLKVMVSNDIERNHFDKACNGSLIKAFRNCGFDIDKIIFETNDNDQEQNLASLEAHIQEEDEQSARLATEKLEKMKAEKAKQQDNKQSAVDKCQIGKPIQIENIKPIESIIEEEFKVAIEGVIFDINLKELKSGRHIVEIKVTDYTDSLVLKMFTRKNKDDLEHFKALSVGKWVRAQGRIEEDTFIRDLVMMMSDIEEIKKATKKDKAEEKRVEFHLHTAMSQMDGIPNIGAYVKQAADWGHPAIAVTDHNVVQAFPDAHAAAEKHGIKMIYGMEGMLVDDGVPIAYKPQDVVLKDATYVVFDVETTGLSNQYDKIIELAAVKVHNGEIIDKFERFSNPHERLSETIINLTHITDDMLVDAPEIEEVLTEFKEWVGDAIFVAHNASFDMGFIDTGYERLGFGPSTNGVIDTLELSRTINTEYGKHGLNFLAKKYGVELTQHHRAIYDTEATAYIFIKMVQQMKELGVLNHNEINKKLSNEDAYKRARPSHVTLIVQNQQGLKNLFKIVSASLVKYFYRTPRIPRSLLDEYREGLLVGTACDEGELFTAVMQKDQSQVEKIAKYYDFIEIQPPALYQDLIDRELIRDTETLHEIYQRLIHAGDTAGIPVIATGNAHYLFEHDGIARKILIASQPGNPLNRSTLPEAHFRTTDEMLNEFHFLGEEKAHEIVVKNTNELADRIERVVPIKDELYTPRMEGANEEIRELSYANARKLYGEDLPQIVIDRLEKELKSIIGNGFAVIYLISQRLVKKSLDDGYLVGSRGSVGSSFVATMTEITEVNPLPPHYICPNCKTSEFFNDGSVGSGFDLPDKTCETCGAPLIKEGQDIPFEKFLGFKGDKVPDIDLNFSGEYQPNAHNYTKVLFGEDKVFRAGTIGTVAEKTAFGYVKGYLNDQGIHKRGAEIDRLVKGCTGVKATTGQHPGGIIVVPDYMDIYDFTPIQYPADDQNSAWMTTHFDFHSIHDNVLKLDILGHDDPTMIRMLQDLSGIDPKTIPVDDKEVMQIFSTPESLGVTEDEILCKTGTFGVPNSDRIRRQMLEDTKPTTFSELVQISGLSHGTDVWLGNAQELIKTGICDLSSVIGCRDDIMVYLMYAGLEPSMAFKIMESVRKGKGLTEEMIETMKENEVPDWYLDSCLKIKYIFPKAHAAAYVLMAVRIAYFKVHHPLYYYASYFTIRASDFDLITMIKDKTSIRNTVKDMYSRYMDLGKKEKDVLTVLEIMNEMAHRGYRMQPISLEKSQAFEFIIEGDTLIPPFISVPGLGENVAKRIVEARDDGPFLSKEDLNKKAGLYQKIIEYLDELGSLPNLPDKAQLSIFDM
Method in brief: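 PolC oligonucleotide-primed incorporation of [³H]dTTP was run with 125 ng purified enzyme for 30 min at 37 °C. It was quenched with EDTA, filter-bound on DE81 and counted by liquid scintillation. Compounds were screened in triplicate at 10, 50 and 100.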

[4] = target: T2, DNA polymerase III PolC-type (Staphylococcus aureus, UniProt P0C1P9); experiment: Inhibition of DNA polymerase3C from Staphylococcus aureus
T2 sequence (P0C1P9 whole entry): T1 sequence (whole entry)
Method in brief: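 Purified PolC (125 ng) started the reaction with a double-stranded oligonucleotide substrate, dATP, dCTP, low dGTP and [³H]dTTP (1 Ci/mmol) in Tris-HCl pH 7.5 buffer with glycerol, EDTA, DTT, IgG and 8 mM MgCl₂. Incubation was 30 min at 37 °C, stopped with 20 mM EDTA, then spotted on DE81 filters, washed and counted by scintillation. IC50 came from a 12-point, roughly 2-fold serial dilution, run in triplicate.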

[5] = system: Staphylococcus aureus; experiment: Antimicrobial activity against Staphylococcus aureus (RN4220) in presence of 50% of human serum; assay type: functional
[6] = system: Hepatocyte; experiment: Cytotoxicity against human hepatocytes by measure of ATP production at 100 uM; assay type: functional, cell-based
Method in brief: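 Cryopreserved primary human hepatocytes (1 × 10⁴/well) in Krebs–Henseleit buffer were incubated with compound at 100, 50, 25 and 12.5 for 2 h at 37 °C under 5% CO₂. ATP content was then measured by luminescence after adding luciferin and luciferase.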

[7] = system: Staphylococcus aureus; experiment: Inhibition of DNA replication utilizing Staphylococcus aureus replication proteins in presence of reduced dATP concentrations; assay type: functional, organism-based
Method in brief: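 The replication assay used a singly primed circular ssM13 template copied by S. aureus PolC, with β clamp, δδ′/τ clamp loader and SSB. [³H]dTTP incorporation was measured in streptavidin-coated scintillation plates, with the dATP concentration reduced to sensitize the assay to dATP analogs.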

MIC ([1]; read-out: MIC) [µg/mL] | inhibition [3] [%] | IC50 [4] [µM] | MIC [5] [µg/mL] | MIC [1] [µg/mL] | IC50 [7] [µM] | SMILES | Activity [2] | Activity [6]
16 (≈ 44 µM) | 74 | – | – | – | – | Oc1nc(Nc2ccc3c(c2)CCC3)nc(O)c1CCOc1ccccc1 | Not toxic | –
– | – | 11.6 | – | – | – | COc1ccc(OCCCc2c(O)nc(Nc3ccc4c(c3)CCC4)[nH]c2=O)cc1 | – | –
– | – | 2.3 | – | – | – | C=CCc1c(Cl)nc(Nc2ccc3c(c2)CCC3)[nH]c1=O | – | –
64 (≈ 151 µM) | 85 | 5.1 | – | – | – | O=[N+]([O-])c1ccc(OCCCc2c(O)nc(Nc3ccc4c(c3)CCC4)nc2O)nc1 | Not toxic | –
16 (≈ 51.4 µM) | 89 | – | – | – | – | C=CCCCc1c(O)nc(Nc2ccc3c(c2)CCC3)nc1O | Not toxic | –
– | – | 7.7 | – | – | – | C=CCc1c(O)nc(Nc2ccc(C)c(CC)c2)[nH]c1=O | – | –
8 (≈ 20.4 µM) | 67 | 14 | – | – | – | Oc1nc(Nc2ccc3c(c2)CCC3)nc(O)c1CCCCOc1ccccc1 | Not toxic | –
– | – | 31 | – | – | – | C=CCc1c(O)nc(Nc2ccc3c(c2)CCC3)[nH]c1=O | – | –
16 (≈ 49.2 µM) | 81 | – | – | – | – | C=CCCCCc1c(O)nc(Nc2ccc3c(c2)CCC3)nc1O | Not toxic | –
128 (≈ 425 µM) | 74 | – | – | – | – | OCCCc1c(O)nc(Nc2ccc3c(c2)CCC3)nc1O | Not toxic | –
16 (≈ 38.2 µM) | 81 | – | – | – | – | CCc1cc(Nc2nc(O)c(CCCc3ccc(C#N)cc3OC)c(O)n2)ccc1C | Not toxic | –
1 (≈ 3.31 µM) | 53 | – | > 128 | – | – | C=CCc1c(O)nc(Nc2ccc3c(c2)CCC3)nc1Cl | Not toxic | –
4 (≈ 9.47 µM) | 70 | – | – | – | – | O=[N+]([O-])c1ccc(OCCCc2c(O)nc(Nc3ccc4c(c3)CCC4)nc2O)cc1 | Not toxic | –
> 64 | 83 | – | – | – | – | Nc1ccc(OCCCc2c(O)nc(Nc3ccc4c(c3)CCC4)nc2O)cc1 | Not toxic | –
8 (≈ 24 µM) | 90 | 37 | – | – | – | Oc1nc(Nc2ccc3c(c2)CCC3)nc(O)c1Cc1ccccc1 | Not toxic | –
16 (≈ 37 µM) | 95 | 3 | – | – | – | COc1cc(C#N)ccc1OCCCc1c(O)nc(Nc2ccc3c(c2)CCC3)nc1O | Not toxic | inactive
128 (≈ 347 µM) | 69 | – | – | – | – | Oc1nc(Nc2ccc3c(c2)CCC3)nc(O)c1CCCN1CCCCC1 | Not toxic | –
– | 36 | 104 | 32 | 16 (≈ 65.5 µM) | 28 | CCc1cc(Nc2nc(N)cc(O)n2)ccc1C | Not toxic | –
16 (≈ 39.3 µM) | 81 | – | – | – | – | COc1ccc(OCCCc2c(O)nc(Nc3ccc4c(c3)CCC4)nc2O)cc1 | Not toxic | –
8 (≈ 23 µM) | 68 | 18 | – | – | – | Oc1nc(Nc2ccc3c(c2)CCC3)nc(O)c1CCc1ccccc1 | Not toxic | –
8 (≈ 28.1 µM) | 32 | – | 32 | – | 7.7 | C=CCc1c(N)nc(Nc2ccc(C)c(CC)c2)nc1O | Not toxic | –
– | – | 2.6 | – | – | – | O=c1[nH]c(Nc2ccc3c(c2)CCC3)nc(O)c1CCCOc1ccc([N+](=O)[O-])cc1 | – | –

MIC ([1]; read-out: MIC) [µg/mL] | inhibition [3] [%] | IC50 [4] [µM] | MIC [5] [µg/mL] | MIC [1] [µg/mL] | IC50 [7] [µM] | SMILES | Activity [2] | Activity [6]
8 (≈ 26.9 µM) | 87 | 17.9 | – | – | – | C=CCCc1c(O)nc(Nc2ccc3c(c2)CCC3)nc1O | Not toxic | –
– | – | 5.6 | – | – | – | N#Cc1ccc(OCCCc2c(O)nc(Nc3ccc4c(c3)CCC4)[nH]c2=O)cc1 | – | –
> 128 | 7 | – | > 128 | – | – | CCCc1cnc(Nc2ccc3c(c2)CCC3)nc1O | Not toxic | –
– | – | 164 | – | – | – | C=CCc1c(N)nc(Nc2ccc(C)c(CC)c2)[nH]c1=O | – | –
> 128 | 17 | – | > 128 | – | > 100 | Nc1nc(Nc2ccc3c(c2)CCC3)nc(O)c1Cc1ccccc1 | Not toxic | –
> 128 | 3 | – | > 128 | – | 9.7 | CCc1cc(Nc2nc(N)c(Cc3ccccc3)c(O)n2)ccc1C | Not toxic | –
16 (≈ 56.5 µM) | 65 | – | > 128 | – | – | C=CCc1c(O)nc(Nc2ccc3c(c2)CCC3)nc1O | Not toxic | inactive
16 (≈ 42.1 µM) | 46 | – | > 128 | – | – | Oc1nc(Nc2ccc3c(c2)CCC3)nc(Cl)c1CCCc1ccccc1 | Not toxic | –
128 (≈ 430 µM) | 33 | – | > 128 | – | – | C=CCc1c(O)nc(Nc2ccc3c(c2)CCC3)nc1OC | Not toxic | –
> 128 | 5 | – | > 128 | – | – | Nc1cc(O)nc(Nc2ccc3c(c2)CCC3)n1 | Not toxic | –
8 (≈ 19.9 µM) | 91 | – | – | – | – | N#Cc1ccc(OCCCc2c(O)nc(Nc3ccc4c(c3)CCC4)nc2O)cc1 | Not toxic | –
8 (≈ 17.7 µM) | 72 | – | – | – | – | COc1cc(OCCCc2c(O)nc(Nc3ccc4c(c3)CCC4)nc2O)ccc1[N+](=O)[O-] | Not toxic | –
64 (≈ 147 µM) | 74 | – | – | – | – | COC(=O)c1ccc(OCCCc2c(O)nc(Nc3ccc4c(c3)CCC4)nc2O)cc1 | Not toxic | –
> 128 | -0 | – | > 128 | – | > 100 | Nc1nc(Nc2ccc3c(c2)CCC3)nc(O)c1CCCc1ccccc1 | Not toxic | –
> 128 | 90 | – | – | – | – | O=C(O)c1ccc(OCCCc2c(O)nc(Nc3ccc4c(c3)CCC4)nc2O)cc1 | Not toxic | –
> 128 | 35 | – | – | – | – | Oc1nc(Nc2ccc3c(c2)CCC3)nc(O)c1CCCCc1ccccc1 | Not toxic | –
8 (≈ 23.9 µM) | 94 | 4 | – | – | – | CCc1cc(Nc2nc(O)c(Cc3ccccc3)c(O)n2)ccc1C | Not toxic | inactive
> 128 | 40 | – | – | – | – | NCCCc1c(O)nc(Nc2ccc3c(c2)CCC3)nc1O | Not toxic | –
– | – | 9 | – | – | – | Nc1ccc(OCCCc2c(O)nc(Nc3ccc4c(c3)CCC4)[nH]c2=O)cc1 | – | –
> 128 | 12 | – | > 128 | – | 7.9 | CCc1cc(Nc2nc(N)c(CCCc3ccccc3)c(O)n2)ccc1C | Not toxic | –
– | – | 3 | – | – | – | O=c1[nH]c(Nc2ccc3c(c2)CCC3)nc(O)c1CCCc1ccccc1 | – | –
